How the values were obtained:
[1] = target: RNA-directed RNA polymerase (Hepacivirus hominis, UniProt O39930); test: Inhibition of HCV NS5B RNA polymerase
Huh-5-2 [2] = test: Inhibition of replication of HCV 1b BK RNA in Huh5-2 cells in presence of 10% fetal calf serum; type: functional, cell-based, Hepacivirus hominis; conditions: Homo sapiens, genotype 1b BK
How it was run: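 Huh-5-2 cells carrying the HCV replicon, assayed in medium with 10% FCS. EC50 is the mean of three independent experiments, with standard deviations within 30% of the mean.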

[3] = (§1) Permeability across Caco-2 cells; type: ADME, cell-based; conditions: human, read-out: permeability
Huh-5-2 [4] = test: Inhibition of replication of HCV 1b BK RNA in Huh5-2 cells in presence of 10% fetal calf serum and 4% human serum albumin; type: functional, cell-based, Hepacivirus hominis; conditions: genotype 1b BK
How it was run: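 Huh-5-2 replicon cells in medium with 10% FCS plus 4% human serum albumin. EC50 is the average of two experiments.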

Caco-2 [5] = test: Cytotoxicity against Caco-2 cells; type: functional; conditions: Homo sapiens
Caco-2 [6] = test: as §1; type: ADME, cell-based; conditions: human

Sequence of RNA-directed RNA polymerase (O39930 whole entry): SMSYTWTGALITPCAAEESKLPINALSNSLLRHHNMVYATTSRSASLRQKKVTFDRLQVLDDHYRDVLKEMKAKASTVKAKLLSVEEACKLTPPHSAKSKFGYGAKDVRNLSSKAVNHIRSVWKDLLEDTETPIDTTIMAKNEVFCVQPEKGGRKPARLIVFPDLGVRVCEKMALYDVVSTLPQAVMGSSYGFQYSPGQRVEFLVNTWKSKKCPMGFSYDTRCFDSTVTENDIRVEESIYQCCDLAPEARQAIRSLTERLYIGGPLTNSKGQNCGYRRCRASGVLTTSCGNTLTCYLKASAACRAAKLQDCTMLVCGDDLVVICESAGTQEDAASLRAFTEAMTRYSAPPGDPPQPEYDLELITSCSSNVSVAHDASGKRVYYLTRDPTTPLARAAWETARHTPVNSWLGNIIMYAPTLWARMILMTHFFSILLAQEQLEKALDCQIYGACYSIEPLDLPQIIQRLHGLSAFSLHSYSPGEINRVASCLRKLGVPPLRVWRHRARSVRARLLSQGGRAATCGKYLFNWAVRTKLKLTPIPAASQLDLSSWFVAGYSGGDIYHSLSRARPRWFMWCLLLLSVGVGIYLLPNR

Compound | IC50 [1] [nM] | EC50 (Huh-5-2 [2]) [nM] | Papp [3] [×10⁻⁶ cm/s] | EC50 (Huh-5-2 [4]) [nM] | CC50 (Caco-2 [5]) [nM] | Activity (Caco-2 [6])
O=C(O)c1ccc2c(C3CCCCC3)c3n(c2c1)CCOc1cc(OCc2ccccc2)ccc1-3 | 17 | – | – | – | – | –
O=C(O)c1ccc2c(C3CCCCC3)c3n(c2c1)CCCc1ccccc1-3 | 77 | 3000 | – | – | – | –
CN(C)C(=O)CN1CCn2c(c(C3CCCCC3)c3ccc(C(=O)O)cc32)-c2ccccc21 | 24 | 210 | 51.9 | 4300 | > 20000 | –
O=C(O)c1ccc2c(C3CCCCC3)c3n(c2c1)CCSc1ccccc1-3 | 38 | 1400 | – | – | – | –
O=C(O)c1ccc2c(C3CCCCC3)c3n(c2c1)CCN(Cc1ccccc1)c1ccccc1-3 | 41 | 550 | – | – | > 20000 | Active
Cl.O=C(O)c1ccc2c(C3CCCCC3)c3n(c2c1)CCNc1ccccc1-3 | 21 | 570 | 55.9 | > 10000 | > 20000 | –
CC(C)N1CCn2c(c(C3CCCCC3)c3ccc(C(=O)O)cc32)-c2ccccc21 | 36 | 1500 | – | – | > 20000 | Active
O=C(O)c1ccc2c(C3CCCCC3)c3n(c2c1)CCc1ccccc1-3 | 140 | 6000 | – | – | – | –
O=C(O)c1ccc2c(C3CCCCC3)c3n(c2c1)COc1ccccc1-3 | 140 | 4200 | – | – | – | –
CN(C)CCN1CCn2c(c(C3CCCCC3)c3ccc(C(=O)O)cc32)-c2ccccc21.Cl.Cl | 18 | 53 | 19.2 | 200 | > 20000 | –
CN1CCn2c(c(C3CCCCC3)c3ccc(C(=O)O)cc32)-c2ccccc21 | 19 | 590 | – | 6500 | > 20000 | Active
O=C(O)c1ccc2c(C3CCCCC3)c3n(c2c1)CCOc1ccccc1-3 | 26 | 860 | – | – | – | –
Cn1c(-c2ccc(OCc3ccccc3)cc2)c(C2CCCCC2)c2ccc(C(=O)O)cc21 | 120 | – | – | – | – | –
CC(=O)N1CCn2c(c(C3CCCCC3)c3ccc(C(=O)O)cc32)-c2ccccc21 | 120 | 1100 | – | – | > 20000 | Active
O=C(O)c1ccc2c(C3CCCCC3)c3n(c2c1)Cc1ccccc1-3 | 210 | > 10000 | – | – | – | –
Cl.Cl.O=C(O)c1ccc2c(C3CCCCC3)c3n(c2c1)CCN(CCN1CCCCC1)c1ccccc1-3 | 9 | 35 | 18.6 | 84 | > 20000 | –
O=C(O)c1ccc2c(C3CCCCC3)c3n(c2c1)CCN(CCc1ccccc1)c1ccccc1-3 | 26 | 310 | – | – | > 20000 | Active
